Our source for the inhibition, IC50 and Activity values is ChEMBL document CHEMBL4261533, “Identification of potent cholecystokinin-B receptor antagonists: synthesis, molecular modeling and anti-cancer activity against pancreatic cancer cells” (Medchemcomm, 2017).

For experiment [1], the target named is T1, Gastrin/cholecystokinin type B receptor (Mus musculus) (UniProt P56481).
T1 sequence (whole entry): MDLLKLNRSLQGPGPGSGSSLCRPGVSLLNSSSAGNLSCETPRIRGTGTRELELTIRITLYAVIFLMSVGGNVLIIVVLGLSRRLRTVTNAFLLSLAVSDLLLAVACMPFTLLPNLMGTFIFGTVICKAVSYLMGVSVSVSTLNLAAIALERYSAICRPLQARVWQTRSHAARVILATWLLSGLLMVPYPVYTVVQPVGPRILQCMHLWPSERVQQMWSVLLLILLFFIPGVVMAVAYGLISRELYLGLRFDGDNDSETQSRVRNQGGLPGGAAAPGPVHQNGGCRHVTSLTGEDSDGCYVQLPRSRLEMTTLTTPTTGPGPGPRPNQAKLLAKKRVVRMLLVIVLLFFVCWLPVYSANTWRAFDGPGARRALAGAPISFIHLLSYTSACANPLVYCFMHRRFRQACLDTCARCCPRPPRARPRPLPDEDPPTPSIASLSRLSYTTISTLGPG
Briefly: Inhibition of CCK-B receptor in lumen perfused albino mouse stomach assessed as reduction in boc-pentagastrin-induced gastric acid secretion at 100 nM after 45 mins relative to control. Format: functional. Summed up: (§1)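 Whole stomach excised from albino mice (25–30 g), lumen-perfused in an organ bath. Effluent pH monitored continuously with a pH probe. Acid output driven by sub-maximal Boc-pentagastrin (10 nM), measured before and 45 min after incubation with test compound. Percentage inhibition calculated.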

Experiment [2] deals with T1, Gastrin/cholecystokinin type B receptor (Mus musculus). Briefly: Inhibition of CCK-B receptor in lumen perfused albino mouse stomach assessed as reduction in boc-pentagastrin-induced gastric acid secretion after 45 mins relative to control. Format: functional. Summed up: as §1
Experiment [3] relates to MIA PaCa-2. Briefly: Cytotoxicity against human MIAPaCa2 cells assessed as reduction in cell viability after 24 hrs by MTT assay. Format: functional, cell-based. The conditions noted are these: MIA PaCa-2, 24 h. Summed up:
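MiaPaca-2 cells seeded at 1000/well, incubated 24 h at 37 °C, 5% CO2, then exposed to varying compound concentrations in 200 μL standard growth medium for 24 h. MTT (5 mg/mL stock in PBS) added for 4 h at 37 °C. Formazan dissolved in DMSO, absorbance read at 540 nm. IC50 taken from dose–response graphs.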

The target in experiment [4] is T2, Gastrin/cholecystokinin type B receptor (Rattus norvegicus, UniProt P30553).
T2 sequence (P30553 whole entry): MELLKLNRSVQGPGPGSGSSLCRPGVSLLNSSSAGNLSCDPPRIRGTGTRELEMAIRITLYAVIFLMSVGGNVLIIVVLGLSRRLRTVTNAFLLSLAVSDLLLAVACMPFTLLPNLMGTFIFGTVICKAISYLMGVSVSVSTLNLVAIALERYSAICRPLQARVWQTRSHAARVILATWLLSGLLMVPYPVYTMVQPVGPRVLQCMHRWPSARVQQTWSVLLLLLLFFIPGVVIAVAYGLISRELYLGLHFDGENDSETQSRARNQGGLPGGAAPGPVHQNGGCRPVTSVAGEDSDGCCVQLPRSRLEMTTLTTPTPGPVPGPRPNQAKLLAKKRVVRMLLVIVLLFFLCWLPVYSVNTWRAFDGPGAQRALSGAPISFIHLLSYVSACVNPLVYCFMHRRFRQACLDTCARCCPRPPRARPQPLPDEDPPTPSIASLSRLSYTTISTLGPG
Briefly: Displacement of [125I]-BH-CCK-8 from CCK-B receptor in rat cerebral cortex plasma membrane after 1 hr by liquid scintillation counting method. The experiment is classed as cell membranes. In outline:
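Rat cerebral cortex plasma membrane (100 μg per tube), receptor solubilized in detergent. Non-specific binding defined with 1 μM unlabeled CCK-8s. Bound and free ligand separated on filter mats, counted by liquid scintillation. IC50 by non-linear least-squares fitting.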

Experiment [5] concerns MIA PaCa-2. Briefly: Cytotoxicity against human MIAPaCa2 cells assessed as reduction in cell viability at 1 to 10 uM after 72 hrs by MTT assay. The experiment is classed as functional, cell-based.
Experiment [6] concerns MIA PaCa-2. Briefly: Inhibition of boc-pentagastrin-induced cell proliferation in human MIAPaCa2 cells at 1 to 10 uM up to 120 hrs by MTT assay. The experiment is classed as functional, cell-based. In outline: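 MiaPaca-2 cells seeded at 4000/well in 10% FCS-DMEM, then made quiescent for 24 h in incomplete medium. Boc-pentagastrin and/or antagonist (1 or 10 μM) added in incomplete medium; medium with the same concentrations replaced daily. MTT read after 48–120 h, absorbance at 540 nm. DMSO control at each time point set as 100%.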

Experiment [7] concerns the target T1, Gastrin/cholecystokinin type B receptor (Mus musculus). Briefly: Inhibition of CCK-B receptor in lumen perfused albino mouse stomach assessed as reduction in boc-pentagastrin-induced gastric acid secretion at 300 nM after 45 mins relative to control. Format: functional. Summed up: as §1
Experiment [8] has as its target T3, Gastrin/cholecystokinin type B receptor (Homo sapiens, UniProt P32239).
T3 sequence (P32239 whole entry): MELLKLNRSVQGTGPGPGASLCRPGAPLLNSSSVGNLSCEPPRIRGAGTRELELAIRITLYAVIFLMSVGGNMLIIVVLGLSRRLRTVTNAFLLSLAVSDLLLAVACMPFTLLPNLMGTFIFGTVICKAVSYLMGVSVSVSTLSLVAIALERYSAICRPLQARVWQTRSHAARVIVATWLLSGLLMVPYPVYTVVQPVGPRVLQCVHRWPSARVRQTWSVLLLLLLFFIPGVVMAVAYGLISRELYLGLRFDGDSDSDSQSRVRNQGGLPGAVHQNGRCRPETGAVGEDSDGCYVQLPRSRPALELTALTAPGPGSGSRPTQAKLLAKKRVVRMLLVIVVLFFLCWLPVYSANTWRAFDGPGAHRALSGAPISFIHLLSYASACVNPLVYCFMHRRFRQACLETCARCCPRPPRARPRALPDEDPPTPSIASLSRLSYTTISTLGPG
Briefly: Displacement of [125I]-gastrin17 from CCK-B receptor (unknown origin).

In experiment [9] the target is T1, Gastrin/cholecystokinin type B receptor (Mus musculus). Briefly: Inhibition of CCK-B receptor in lumen perfused albino mouse stomach assessed as reduction in boc-pentagastrin-induced gastric acid secretion at 1 uM after 45 mins relative to control. Format: functional. In outline:
as §1

Active and inactive are the calls of the source. The rule behind the calls is not given here.

As for `CCOc1ccc(-n2c(NNC(=S)Nc3cccc(C(=O)O)c3)nc3ccccc3c2=O)cc1`, the values for the inhibition in experiment [1] and in experiment [2] were 58% and “Dose-dependent effect”, respectively. Also, the IC50 was determined as 280000 nM in the experiment with MIA PaCa-2 [3] and 0.66 nM in experiment [4].
On to `CCOc1ccc(NC(=S)NNc2nc3ccccc3c(=O)n2-c2ccc(Cl)cc2)cc1`, for which the results for the inhibition in experiment [1] and in experiment [2] were 53% and “Dose-dependent effect”, respectively. In addition, the IC50 came to 80000 nM in the experiment with MIA PaCa-2 [3] and 9.71 nM in experiment [4].
Take `CCOc1ccc(-n2c(N/N=C3\C(=O)Nc4ccccc43)nc3ccccc3c2=O)cc1`: the values for the inhibition in [1] and in [2] were 48% and “Dose-dependent effect”, respectively. The results for the IC50 (with MIA PaCa-2 [3]; in experiment [4]) were 80000 nM and 17.4 nM, respectively.
On to `Cc1ccc(-n2c(N/N=C3\C(=O)Nc4ccccc43)nc3ccccc3c2=O)cc1`, for which the inhibition entry in experiment [2] was “Dose-dependent effect”; in experiment [7], 67%. Further, the IC50 in the experiment on MIA PaCa-2 [3] was found to be 10000 nM; in experiment [4], 56.5 nM. In addition, the result with MIA PaCa-2 [5] was Active. Moreover, the inhibition result with MIA PaCa-2 [6] is “Active”.
For the molecule `Cc1cccc(NC(=O)NC2N=C(c3ccccc3)c3ccccc3N(C)C2=O)c1` (stereo not drawn), the IC50 in the experiment on MIA PaCa-2 [3] came to 1.8 nM.
In the case of `O=C1Nc2ccccc2/C1=N/Nc1nc2ccccc2c(=O)n1-c1cccc(Cl)c1`, the inhibition in experiment [1] was 58%; in [2] it was “Dose-dependent effect”. Further, the IC50 with MIA PaCa-2 [3] stood at 92000 nM; in experiment [4], 384 nM.
On the same counts, the results for `O=C(O)c1cccc(NC(=S)NNc2nc3ccccc3c(=O)n2-c2ccc(Br)cc2)c1` are 39%, “Dose-dependent effect”, 200000 nM and 0.2 nM.
Taken in the same sequence, the figures for `O=C1Nc2ccccc2/C1=N/Nc1nc2ccccc2c(=O)n1-c1cccc(Br)c1` were 62%, “Dose-dependent effect”, 200000 nM and 19.5 nM.
Consider `CCOc1ccc(-n2c(NNC(=S)Nc3ccc(Br)cc3)nc3ccccc3c2=O)cc1`, for which the inhibition in [1] was 39%; in [2], “Dose-dependent effect”. For the same molecule, the IC50 in the experiment with MIA PaCa-2 [3] turned out to be 10000 nM; in [4], 2 nM. Moreover, the result in the experiment on MIA PaCa-2 [5] was Active. Moreover, the inhibition result in the experiment with MIA PaCa-2 [6] was “Active”.
For `CNc1cccc(NC(=O)NC2N=C(c3ccccn3)c3ccccc3N(CC(=O)C(C)(C)C)C2=O)c1` (stereo not drawn), the IC50 in experiment [8] stood at 0.1 nM.
For `O=C(O)c1cccc(NC(=S)NNc2nc3ccccc3c(=O)n2-c2ccccc2)c1`, the inhibition entry was “Dose-dependent effect” in [2] and 48% in experiment [9]. Also, the IC50 was 180000 nM in the experiment with MIA PaCa-2 [3] and 975 nM in experiment [4].
Turning to `CCOc1ccc(-n2c(NNC(=S)Nc3ccc(Cl)cc3)nc3ccccc3c2=O)cc1`, the inhibition in [1] was 58%; in experiment [2], “Dose-dependent effect”. Besides, the values for the IC50 (with MIA PaCa-2 [3]; in experiment [4]) were 250000 nM and 11.5 nM, respectively.
With `O=C(O)c1cccc(NC(=S)NNc2nc3ccccc3c(=O)n2-c2cccc(Br)c2)c1`, the values for the inhibition in [1] and in experiment [2] were 62% and “Dose-dependent effect”, respectively. In addition, the IC50 in the experiment with MIA PaCa-2 [3] was 150000 nM; in experiment [4], 8.64 nM.
For `O=C1Nc2ccccc2/C1=N/Nc1nc2ccccc2c(=O)n1-c1ccc(Cl)cc1`, the results for the inhibition in experiment [1] and in experiment [2] were 58% and “Dose-dependent effect”, respectively. In addition, the half-maximal inhibitory concentration (IC50) with MIA PaCa-2 [3] was found to be 100000 nM.
